Experimental data gathered from unrelated publications.
Protocols differ between the studies behind these lines.
Organism: Staphylococcus aureus
Effect on: microbial growth

CO[C@@H]1[C@@H](OC(N)=O)[C@@H](O)[C@H](Oc2ccc3c(O)c(NC(=O)c4ccc(O)c(CC=C(C)C)c4)c(=O)oc3c2C)OC1(C)C  MIC (broth dilution; ATCC29213): 0.25 µg/mL
O=C(OC[C@H]1O[C@@H](OC(=O)c2cc(O)c(O)c(O)c2)[C@H](OC(=O)c2cc(O)c(O)c(O)c2)[C@@H](OC(=O)c2cc(O)c(O)c(O)c2)[C@@H]1OC(=O)c1cc(O)c(O)c(O)c1)c1cc(O)c(O)c(O)c1  MIC (broth dilution; 16 h): 100 µg/mL
CC(O)CSc1nnc(-c2ccccc2)n1-c1ccccc1 (centres unmarked)  MIC: 2000 µg/mL
Cc1[nH]c(C(=O)Nc2ccc(C(=O)NCC(=O)O)cc2N2CCN(C(=O)OC(C)(C)C)CC2)c(Cl)c1Cl  MIC (broth dilution; ATCC29213): > 32 µg/mL
Cc1nn(-c2ccccc2)c2c1C(c1ccc(O)cc1)N(C(=O)c1ccncc1)N2 (centres unmarked)  MIC (MTCC96; 24 h): > 100 µg/mL
C[C@@H]1O[C@@H](OC[C@H]2O[C@@H](Oc3cc(O)c4c(c3)O[C@H](c3ccc(O)cc3)CC4=O)[C@H](O)[C@@H](O)[C@@H]2O)[C@H](O)[C@H](O)[C@H]1O  MIC (broth dilution; 16 h): > 250 µg/mL
CN[C@H](CC(C)C)C(=O)N[C@H]1C(=O)N[C@@H](CC(N)=O)C(=O)N[C@H]2C(=O)N[C@H]3C(=O)N[C@H](C(=O)N[C@H](C(=O)O)c4cc(O)cc(O)c4-c4cc3ccc4O)[C@H](O)c3ccc(c(Cl)c3)Oc3cc2cc(c3O[C@@H]2O[C@H](CO)[C@@H](O)[C@H](O)[C@H]2O[C@H]2C[C@](C)(N)[C@H](O)[C@H](C)O2)Oc2ccc(cc2Cl)[C@H]1O  MIC (BAA44 MRSA): 1 µM
COc1cc(Cc2cnc(N)nc2N)cc(OC)c1OC  MIC (broth dilution; FDA209): 16 µg/mL
Cc1nn(-c2ccccc2)c2c1C(c1ccc(N(C)C)cc1)N(C(=O)c1ccncc1)N2 (centres unmarked)  MIC (MTCC96; 24 h): 8 µg/mL
Cc1ccccc1NC(=O)C=Cc1ccc(O)c(O)c1  MIC (broth dilution; FDA209): 8 µg/mL
Cc1[nH]c(C(=O)Nc2ccc(C(=O)NCC(=O)O)cc2N2CC[C@H](NC(=O)OC(C)(C)C)C2)c(Cl)c1Cl  MIC (broth dilution; ATCC29213): > 32 µg/mL
CC(O)CSc1nnc(COc2ccc(Cl)cc2Br)n1-c1ccccc1 (centres unmarked)  MIC: 12000 µg/mL
CC1(C)S[C@@H]2[C@H](NC(=O)[C@H](N)c3ccccc3)C(=O)N2[C@H]1C(=O)O  MIC (24 h): < 1.25 µM
Nc1ccccc1OC(=O)C=Cc1ccc(O)c(O)c1  MIC (broth dilution; FDA209): 8 µg/mL
CC(O)CSc1nnc(-c2cc3ccccc3o2)n1-c1ccccc1 (centres unmarked)  MIC: 2500 µg/mL
Cc1nn(-c2ccccc2)c2c1C(c1c[nH]c3ccccc13)N(C(=O)c1ccncc1)N2 (centres unmarked)  MIC (MTCC96; 24 h): > 100 µg/mL
C[C@@H]1O[C@@H](OC[C@H]2O[C@@H](Oc3c(-c4ccc(OCCO)c(OCCO)c4)oc4cc(OCCO)cc(O)c4c3=O)[C@H](O)[C@@H](O)[C@@H]2O)[C@H](O)[C@H](O)[C@H]1O  MIC (broth dilution; 16 h): > 1020 µg/mL
Cc1[nH]c(C(=O)Nc2ccc(C(=O)NCc3n[nH]c(=O)o3)cc2N2CCNCC2)c(Cl)c1Cl.Cl  MIC (broth dilution; ATCC29213): > 32 µg/mL
C=C/C=C(\C)CC[C@H]1C[C@H](O)CC(=O)O1  MIC (broth dilution; ATCC6538P): 256 µg/mL
Cc1nn(-c2ccccc2)c2c1C(c1cncs1)N(C(=O)c1ccncc1)N2 (centres unmarked)  MIC (MTCC96; 24 h): 32 µg/mL
CC(C)(C)OC(=O)N[C@H]1CCN(c2cc(C(=O)NCC(=O)O)ccc2NC(=O)c2cc(Br)c(Br)[nH]2)C1  MIC (broth dilution; ATCC29213): > 32 µg/mL
Cc1nn(-c2ccccc2)c2c1C(c1ccc([N+](=O)[O-])cc1)N(C(=O)c1ccncc1)N2 (centres unmarked)  MIC (MTCC96; 24 h): 64 µg/mL
Cc1[nH]c(C(=O)Nc2ccc(C(=O)NCC(=O)O)cc2N2CC[C@@H](N)C2)c(Cl)c1Cl.Cl  MIC (broth dilution; ATCC29213): > 32 µg/mL
O=C(C=Cc1ccc(O)c(O)c1)OCc1ccccc1  MIC (broth dilution; FDA209): 8 µg/mL
Cl.N[C@@H]1CCN(c2cc(C(=O)NCC(=O)O)ccc2NC(=O)c2cc(Br)c(Br)[nH]2)C1  MIC (broth dilution; ATCC29213): > 32 µg/mL
CC1(C)S[C@@H]2[C@H](NC(=O)[C@H](N)c3ccccc3)C(=O)N2[C@H]1C(=O)O  MIC (broth dilution; FDA209): 4 µg/mL
